This is an account of results in ChEMBL document CHEMBL1124397, “A novel class of "GABAergic" agents: 1-aryl-3-(aminoalkylidene)oxindoles” (J Med Chem, 1989).

Data set [1] deals with Mus musculus. The data set is described as follows: Activity tested to antagonise cyclic GMP after administration of isoniazid in mouse brain. It is filed as functional.
Data set [2] is described as follows: Toxicity was measured in mouse by intraperitoneal administration; value ranges from 3.2-10. To be noted: in vivo, ip. The procedure, abridged:
(§1)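 Mouse LD50 in mg/kg after sc or ip dosing, by the route named in each line.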

Data set [3] is described as follows: Toxicity measured in mouse by subcutaneous administration. It is filed as organism-based. To be noted: in vivo, sc. The gist of the method: as §1
In data set [4] the test system is Mus musculus. The data set is described as follows: Activity to antagonise mercaptopropionic acid (MPA) induced convulsions in mouse after subcutaneous administration. Format: functional. As to conditions: sc. The procedure, abridged: (§2)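 Male Swiss CD mice (17–21 g), fasted 18 h, in groups of five. […] One hour later MPA 32 mg/kg ip. Protection meant no convulsions during 10 min of observation.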

Data set [5] concerns Mus musculus. Nature of the data set: Compound was tested for enhancement of [3H]Flunitrazepam ([3H]FNP) binding to mouse brain after intraperitoneal administration at a dose 10uM/kg, expressed as percent of control. Format: functional. The procedure, abridged:
(§3)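 Mice in groups of five received test compound or vehicle ip 1 h before 200 μCi/kg [3H]FNP iv and were killed 20 min later. Brains were homogenized in 40 volumes of ice-cold 50 mM Tris-HCl pH 7.7. Triplicate 1.0-mL samples were filtered on glass fiber, washed with cold buffer and counted. Bound FNP is given as % of vehicle-treated mice.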

The subject of data set [6] is Mus musculus. Nature of the data set: Compound was tested for enhancement of [3H]flunitrazepam ([3H]-FNP) binding to mouse brain after intraperitoneal administration at a dose 3.2uM/kg, expressed as percent of control. Format: functional. The gist of the method:
as §3

Data set [7] relates to Mus musculus. The data set is described as follows: Compound was tested for enhancement of [3H]Flunitrazepam ([3H]FNP) binding to mouse brain after intraperitoneal administration at a dose 32uM/kg, expressed as percent of control. It is filed as functional. The gist of the method:
as §3

For the next data set, the system named is P23576. The data set is described as follows: Administered at a dose 320 umol/kg intraperitoneally before [3H]Flunitrazepam ([3H]-FNP) in mouse brain expressed as percent of control. It is filed as functional, tissue-based. The gist of the method: as §3
Data set [8] can be described thus: Toxicity was measured in mouse by intraperitoneal administration; value ranges from 32-100. To be noted: in vivo, ip. The gist of the method: as §1
Data set [9] concerns the target GABA-A receptor; anion channel (Rattus norvegicus) (UniProt O09028+P15431+P18506+P18508+P19969+P20236+P23574+P23576+P28471+P28473+P30191+P62813+P63079+P63138+Q91ZM7+Q9ES14). The data set is described as follows: Antagonism of mercaptopropionic acid (MPA) induced convulsions in mouse. It is filed as functional, organism-based.
A short description of data set [10]: (§4) Toxicity was measured in mouse by intraperitoneal administration. As to conditions: in vivo, ip. The procedure, abridged:
as §1

Data set [11] concerns Mus musculus. Nature of the data set: Compound was tested for enhancement of [3H]Flunitrazepam ([3H]FNP) binding to mouse brain after intraperitoneal administration at a dose of 1000uM/kg, expressed as percent of control. Format: functional. The gist of the method: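 Groups of five mice got the test compound or vehicle ip at the stated dose, 1 h (60 min) before iv [3H]FNP at 200 μCi/kg. Mice were killed by cervical dislocation 20 min after [3H]FNP. Brains were frozen, weighed and homogenized in 40 volumes ice-cold 50 mM Tris-HCl pH 7.7. Triplicate 1.0-mL samples were filtered on glass fiber and washed with cold buffer. Bound radioactivity was counted and expressed as % of vehicle-treated mice.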

Data set [12] deals with Mus musculus. The data set is described as §4. To be noted: in vivo, ip. Format: organism-based. The gist of the method: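 Mice were dosed intraperitoneally and observed for 7 days after drug administration to estimate the LD50.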
For data set [13], the system named is Mus musculus. Nature of the data set: Activity to antagonise cyclic GMP after administration of isoniazid in mouse brain; value ranges from 3.2-10. It is filed as functional.
Data set [14] has as its system Mus musculus. The data set is described as follows: Activity to antagonise mercaptopropionic acid (MPA) induced convulsions in mouse after subcutaneous administration; the value ranges from 32-100. To be noted: sc. Format: functional. The procedure, abridged: as §2
Data set [15] has as its system Mus musculus. Nature of the data set: Activity to antagonise cyclic GMP after administration of isoniazid in mouse brain; value ranges from 1-3.2. It is filed as functional.
Data set [16] deals with Mus musculus. Nature of the data set: Ability to displace [3H]Flunitrazepam ([3H]-FNP) binding to mouse brain after intraperitoneal administration at a dose […]. Format: functional.
Data set [17] can be described thus: Ability to displace [3H]flunitrazepam ([3H]-FNP) binding to mouse brain after intraperitoneal administration at a dose 320 umol/kg. Format: functional, organism-based. As to conditions: at 320 µmol/kg. The gist of the method: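 Mice in groups of five got test agent or vehicle ip 1 h before iv [3H]FNP at 200 μCi/kg, then were killed 20 min later by cervical dislocation. Brains were frozen and homogenized in 40 volumes of ice-cold 50 mM Tris-HCl pH 7.7. Triplicate samples were filtered on glass fiber, washed with cold buffer and counted. Bound label is expressed as % of vehicle-treated mice.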

The subject of data set [18] is Mus musculus. Nature of the data set: Activity to antagonise cyclic GMP after administration of isoniazid in mouse brain; value ranges from 0.1-0.3. Format: functional.
Data set [19] has as its system Mus musculus. Nature of the data set: Activity to antagonise mercaptopropionic acid (MPA) induced convulsions in mouse after intraperitoneal administration. Format: functional. As to conditions: ip.
The test system of data set [20] is Mus musculus. The data set is described as follows: Compound was tested for enhancement of [3H]flunitrazepam ([3H]-FNP) binding to mouse brain after intraperitoneal administration at a dose of 100uM/kg, expressed as percent of control. It is filed as functional. The gist of the method: as §3
The subject of data set [21] is Mus musculus. The data set is described as follows: Compound was tested for enhancement of [3H]Flunitrazepam ([3H]FNP) binding to mouse brain after intraperitoneal administration at a dose of 10 uM/kg, expressed as percent of control. It is filed as functional. The procedure, abridged: as §3
For data set [22], the system named is Mus musculus. Nature of the data set: Compound was tested for enhancement of [3H]Flunitrazepam ([3H]FNP) binding to mouse brain after intraperitoneal administration at a dose of 32uM/kg, expressed as percent of control. Format: functional. The procedure, abridged: as §3
Data set [23] relates to Mus musculus. The data set is described as follows: Ability to displace [3H]Flunitrazepam ([3H]FNP) binding to mouse brain after intraperitoneal administration at a dose 32uMl/kg, expressed as percent of control. It is filed as functional. The gist of the method:
as §3

In data set [24] the test system is Mus musculus. Nature of the data set: Activity to antagonise mercaptopropionic acid (MPA) induced convulsions in mouse after subcutaneous administration; value ranges from 3.2-5.6. As to conditions: sc. Format: functional. The procedure, abridged: as §2
Data set [25] has as its system Mus musculus. The data set is described as follows: Activity to antagonise cyclic GMP after administration of isoniazid in mouse brain; value ranges from 0.3-1. Format: functional.
The subject of data set [26] is Mus musculus. Nature of the data set: Compound was tested for enhancement of [3H]Flunitrazepam ([3H]-FNP) binding to mouse brain after intraperitoneal administration at a dose of 3.2uM/kg, expressed as percent of control. It is filed as functional. The procedure, abridged:
as §3

Some results are limits rather than exact numbers.

What is called ED50 is the dose at which the effect has come halfway, by size or by number of responders. The LD50 is the dose at which mortality reaches 50%. Read a low LD50 as a more toxic substance.

Chain of P23576 (P23576 whole entry): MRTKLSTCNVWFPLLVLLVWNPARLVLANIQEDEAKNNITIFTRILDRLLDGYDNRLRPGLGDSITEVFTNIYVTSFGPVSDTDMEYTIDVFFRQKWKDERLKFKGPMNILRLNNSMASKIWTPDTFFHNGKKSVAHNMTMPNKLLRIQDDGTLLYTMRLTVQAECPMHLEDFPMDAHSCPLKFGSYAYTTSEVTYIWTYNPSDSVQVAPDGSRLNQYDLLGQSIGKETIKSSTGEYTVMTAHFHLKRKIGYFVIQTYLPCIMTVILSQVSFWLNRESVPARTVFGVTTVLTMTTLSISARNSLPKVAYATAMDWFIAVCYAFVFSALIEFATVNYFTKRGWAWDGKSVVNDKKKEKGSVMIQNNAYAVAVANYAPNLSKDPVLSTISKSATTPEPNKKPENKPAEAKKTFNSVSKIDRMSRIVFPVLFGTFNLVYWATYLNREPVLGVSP

As for `NCc1cc(O)no1` [MUSCIMOL], the 50% effective dose (ED50) in the data set on Mus musculus [1] turned out to be 1.5 mg/kg; in the data set with Mus musculus [4], 0.7 mg/kg. The median lethal dose (LD50) amounted to 3.2 mg/kg in data set [2] and 4.2 mg/kg in data set [3].

With `COc1ccc(N2C(=O)/C(=C3/CCCN3C)c3ccccc32)cc1Cl`, the Control was 128% in the data set with Mus musculus [5], 115% in the data set with Mus musculus [6], 159% in the data set on Mus musculus [7] and 220% in the data set with P23576. In addition, the LD50 is 32 mg/kg in data set [8] and no less than 320 mg/kg in data set [3]. The 50% effective dose (ED50) in the data set with Mus musculus [4] was 3.6 mg/kg.

Turning to `CCCC(CCC)C(=O)[O-].[Na+]` [VALPROATE SODIUM], the 50% effect level in [9] (ED50) was put at a dose of 212 mg/kg. In addition, the median lethal dose (LD50) in [10] and in [3] was greater than 1000 mg/kg throughout. Besides, the Control in the data set on Mus musculus [11] was determined as 128%.

Regarding `NC(=O)CCC/N=C(\c1ccc(Cl)cc1)c1cc(F)ccc1O` [PROGABIDE], the 50% effective dose (ED50) in [9] is greater than 100 mg/kg; in the data set with Mus musculus [1], less than 32 mg/kg. The figures for the LD50 in [10] and in data set [3] were roughly 1000 mg/kg and greater than 1000 mg/kg, respectively.

With `CCCCNc1c(C(=O)OCC)c(C)nc2c1cnn2CC` [TRACAZOLATE], the median effective dose (ED50) in the data set on Mus musculus [1] was roughly 3 mg/kg; in the data set on Mus musculus [12], greater than 1000 mg/kg; with Mus musculus [4] it was greater than 100 mg/kg.

In the case of `CN(C)/C=C1\C(=O)N(c2ccccc2Cl)c2ccccc21`, the ED50 in [9] was greater than 100 mg/kg; in the data set on Mus musculus [13] it was 3.2 mg/kg.

Regarding `COc1cccc(N2C(=O)/C(=C3/CCCN3C)c3ccccc32)c1`, the ED50 in the data set with Mus musculus [14] amounted to 100 mg/kg. This compound came in with a Control with P23576 of 214%.

`CN(C)/C=C1\C(=O)N(c2cccc(Cl)c2)c2ccccc21`: the ED50 in data set [9] was 26.1 mg/kg; in the data set on Mus musculus [15], 1 mg/kg.

Consider `CN1C(=O)CN=C(c2ccccc2)c2cc(Cl)ccc21` [DIAZEPAM], for which, in the data set on Mus musculus [16], the Control was 66%. Moreover, the median effective dose (ED50) in data set [9] was 0.7 mg/kg; in the data set on Mus musculus [1] it was less than 0.9 mg/kg.

As to `CN(C)/C=C1\C(=O)N(c2ccc(Cl)c(Cl)c2)c2ccccc21`, in data set [17], the [3H]flunitrazepam binding came out at 144%. The median effective dose (ED50) in data set [9] was greater than 100 mg/kg; in the data set on Mus musculus [18] it was 0.1 mg/kg.

With `CN1CCC/C1=C1/C(=O)N(c2cccc(Cl)c2)c2ccccc21`, the ED50 in [9] was greater than 100 mg/kg; in the data set with Mus musculus [19], roughly 3.2 mg/kg. Besides, the Control amounted to 132% in the data set on Mus musculus [20], 105% with Mus musculus [21], 105% in the data set with Mus musculus [22] and 192% with P23576. In addition, the median lethal dose (LD50) is greater than 320 mg/kg in [10] and greater than 1000 mg/kg in data set [3].

As to `COc1ccc(N2C(=O)/C(=C3/CCCN3C)c3ccccc32)cc1`, the Control with Mus musculus [23] stood at 103%; in the data set with Mus musculus [20], 192%; in the data set on Mus musculus [26], 105%; in the data set on Mus musculus [22], 125%; with P23576, 211%. Moreover, the ED50 was 5.6 mg/kg with Mus musculus [24], 1 mg/kg with Mus musculus [25] and roughly 3.2 mg/kg with Mus musculus [19]. For the same compound, the LD50 in data set [10] was greater than 320 mg/kg; in [3], greater than 1000 mg/kg.
